Measurements reported in ChEMBL document CHEMBL1142985, “Antineoplastic agents. 550. Synthesis of 10b(s)-epipancratistatin from (+)-narciclasine” (2007).
In brackets after ≈: the same amount, converted by molar mass.

tested on: MCF7; assay: Growth inhibition of human MCF7 cells after 48 hrs; assay type: functional; details: MCF7, 48 h
Outline: (§1)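 NCI sulforhodamine B assay. Cells in 5% fetal bovine serum/RPMI1640 seeded, grown 24 h, then exposed to serial compound dilutions for 48 h. Fixed with trichloroacetic acid, stained with sulforhodamine B, optical density read on a plate reader. GI50 taken as the concentration causing a 50% reduction in net protein increase.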

Structure (SMILES) | GI50
O=C1N[C@H]2[C@H](O)[C@H](O)[C@@H](O)[C@H](O)[C@@H]2c2cc3c(c(O)c21)OCO3 [PANCRATISTATIN] | 0.023 µg/mL (≈ 0.0707 µM)
CC(=O)O[C@H]1[C@@H](OC(C)=O)[C@@H]2NC(=O)c3c(cc4c(c3O)OCO4)[C@@]23OC(=S)O[C@H]3[C@@H]1OC(C)=O | > 1 µg/mL
CC(=O)O[C@H]1[C@@H](OC(C)=O)[C@@H]2NC(=O)c3c(cc4c(c3O)OCO4)[C@@]23OC(=O)O[C@H]3[C@@H]1OC(C)=O | 4.9 µg/mL (≈ 9.93 µM)
CC(=O)O[C@@H]1[C@@H](OC(C)=O)[C@H](OC(C)=O)[C@H]2c3cc4c(c(O)c3C(=O)N[C@H]2[C@@H]1OC(C)=O)OCO4 | 2 µg/mL (≈ 4.05 µM)
CC(=O)Oc1c2c(cc3c1C(=O)N[C@H]1[C@H](OC(C)=O)[C@H](OC(C)=O)[C@@H](OC(C)=O)[C@H](O)[C@@]31O)OCO2 | 5.2 µg/mL (≈ 10.2 µM)
CC(=O)O[C@@H]1[C@H](OC(C)=O)[C@@H](OC(C)=O)C=C2c3cc4c(c(O)c3C(=O)N[C@H]21)OCO4 | 0.06 µg/mL (≈ 0.138 µM)

tested on: NCI-H460; assay: Growth inhibition of human NCI-H460 cells after 48 hrs; assay type: functional; details: NCI-H460, 48 h; outline: as §1

Structure (SMILES) | GI50
O=C1N[C@H]2[C@H](O)[C@H](O)[C@@H](O)[C@H](O)[C@@H]2c2cc3c(c(O)c21)OCO3 [PANCRATISTATIN] | 0.032 µg/mL (≈ 0.0984 µM)
CC(=O)O[C@H]1[C@@H](OC(C)=O)[C@@H]2NC(=O)c3c(cc4c(c3O)OCO4)[C@@]23OC(=S)O[C@H]3[C@@H]1OC(C)=O | > 1 µg/mL
CC(=O)O[C@H]1[C@@H](OC(C)=O)[C@@H]2NC(=O)c3c(cc4c(c3O)OCO4)[C@@]23OC(=O)O[C@H]3[C@@H]1OC(C)=O | 2.9 µg/mL (≈ 5.88 µM)
CC(=O)O[C@@H]1[C@@H](OC(C)=O)[C@H](OC(C)=O)[C@H]2c3cc4c(c(O)c3C(=O)N[C@H]2[C@@H]1OC(C)=O)OCO4 | 1.3 µg/mL (≈ 2.63 µM)
CC(=O)Oc1c2c(cc3c1C(=O)N[C@H]1[C@H](OC(C)=O)[C@H](OC(C)=O)[C@@H](OC(C)=O)[C@H](O)[C@@]31O)OCO2 | > 10 µg/mL
CC(=O)O[C@@H]1[C@H](OC(C)=O)[C@@H](OC(C)=O)C=C2c3cc4c(c(O)c3C(=O)N[C@H]21)OCO4 | 0.033 µg/mL (≈ 0.0761 µM)

tested on: DU-145; assay: Growth inhibition of human DU145 cells after 48 hrs; assay type: functional; details: DU-145, 48 h; outline: as §1

Structure (SMILES) | GI50
O=C1N[C@H]2[C@H](O)[C@H](O)[C@@H](O)[C@H](O)[C@@H]2c2cc3c(c(O)c21)OCO3 [PANCRATISTATIN] | 0.015 µg/mL (≈ 0.0461 µM)
CC(=O)O[C@H]1[C@@H](OC(C)=O)[C@@H]2NC(=O)c3c(cc4c(c3O)OCO4)[C@@]23OC(=S)O[C@H]3[C@@H]1OC(C)=O | > 1 µg/mL
CC(=O)O[C@H]1[C@@H](OC(C)=O)[C@@H]2NC(=O)c3c(cc4c(c3O)OCO4)[C@@]23OC(=O)O[C@H]3[C@@H]1OC(C)=O | 1.5 µg/mL (≈ 3.04 µM)
CC(=O)O[C@@H]1[C@@H](OC(C)=O)[C@H](OC(C)=O)[C@H]2c3cc4c(c(O)c3C(=O)N[C@H]2[C@@H]1OC(C)=O)OCO4 | 1.4 µg/mL (≈ 2.84 µM)
CC(=O)Oc1c2c(cc3c1C(=O)N[C@H]1[C@H](OC(C)=O)[C@H](OC(C)=O)[C@@H](OC(C)=O)[C@H](O)[C@@]31O)OCO2 | 4.3 µg/mL (≈ 8.44 µM)
CC(=O)O[C@@H]1[C@H](OC(C)=O)[C@@H](OC(C)=O)C=C2c3cc4c(c(O)c3C(=O)N[C@H]21)OCO4 | 0.028 µg/mL (≈ 0.0646 µM)

tested on: KM-20L2; assay: Growth inhibition of human KM20L2 cells after 48 hrs; assay type: functional; details: KM-20L2, 48 h; outline: as §1

Structure (SMILES) | GI50
O=C1N[C@H]2[C@H](O)[C@H](O)[C@@H](O)[C@H](O)[C@@H]2c2cc3c(c(O)c21)OCO3 [PANCRATISTATIN] | 0.025 µg/mL (≈ 0.0769 µM)
CC(=O)O[C@H]1[C@@H](OC(C)=O)[C@@H]2NC(=O)c3c(cc4c(c3O)OCO4)[C@@]23OC(=S)O[C@H]3[C@@H]1OC(C)=O | > 1 µg/mL
CC(=O)O[C@H]1[C@@H](OC(C)=O)[C@@H]2NC(=O)c3c(cc4c(c3O)OCO4)[C@@]23OC(=O)O[C@H]3[C@@H]1OC(C)=O | 2.8 µg/mL (≈ 5.68 µM)
CC(=O)O[C@@H]1[C@@H](OC(C)=O)[C@H](OC(C)=O)[C@H]2c3cc4c(c(O)c3C(=O)N[C@H]2[C@@H]1OC(C)=O)OCO4 | 1.8 µg/mL (≈ 3.65 µM)
CC(=O)Oc1c2c(cc3c1C(=O)N[C@H]1[C@H](OC(C)=O)[C@H](OC(C)=O)[C@@H](OC(C)=O)[C@H](O)[C@@]31O)OCO2 | 3.6 µg/mL (≈ 7.07 µM)
CC(=O)O[C@@H]1[C@H](OC(C)=O)[C@@H](OC(C)=O)C=C2c3cc4c(c(O)c3C(=O)N[C@H]21)OCO4 | 0.051 µg/mL (≈ 0.118 µM)

tested on: BXPC-3; assay: Growth inhibition of human BXPC3 cells after 48 hrs; assay type: functional; details: BXPC-3, 48 h; outline: as §1

Structure (SMILES) | GI50
O=C1N[C@H]2[C@H](O)[C@H](O)[C@@H](O)[C@H](O)[C@@H]2c2cc3c(c(O)c21)OCO3 [PANCRATISTATIN] | 0.02 µg/mL (≈ 0.0615 µM)
CC(=O)O[C@H]1[C@@H](OC(C)=O)[C@@H]2NC(=O)c3c(cc4c(c3O)OCO4)[C@@]23OC(=S)O[C@H]3[C@@H]1OC(C)=O | > 1 µg/mL
CC(=O)O[C@H]1[C@@H](OC(C)=O)[C@@H]2NC(=O)c3c(cc4c(c3O)OCO4)[C@@]23OC(=O)O[C@H]3[C@@H]1OC(C)=O | 3.1 µg/mL (≈ 6.28 µM)
CC(=O)O[C@@H]1[C@@H](OC(C)=O)[C@H](OC(C)=O)[C@H]2c3cc4c(c(O)c3C(=O)N[C@H]2[C@@H]1OC(C)=O)OCO4 | 1.8 µg/mL (≈ 3.65 µM)
CC(=O)Oc1c2c(cc3c1C(=O)N[C@H]1[C@H](OC(C)=O)[C@H](OC(C)=O)[C@@H](OC(C)=O)[C@H](O)[C@@]31O)OCO2 | 14.4 µg/mL (≈ 28.3 µM)
CC(=O)O[C@@H]1[C@H](OC(C)=O)[C@@H](OC(C)=O)C=C2c3cc4c(c(O)c3C(=O)N[C@H]21)OCO4 | 0.011 µg/mL (≈ 0.0254 µM)

tested on: P388; assay: Growth inhibition of murine P388 cells after 48 hrs; assay type: functional; details: Mus musculus, P388, 48 h; read-out: ED50 (the source's name)
Outline: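 Mouse leukemia P388 cells held 24 h in 10% horse serum/Fisher medium, then incubated 48 h with serial compound dilutions. Cell numbers counted on a Coulter particle counter; ED50 taken as the concentration giving 50% growth inhibition.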

Structure (SMILES) | EC50
O=C1N[C@H]2[C@H](O)[C@H](O)[C@@H](O)[C@H](O)[C@@H]2c2cc3c(c(O)c21)OCO3 [PANCRATISTATIN] | 0.017 µg/mL (≈ 0.0523 µM)
CC(=O)O[C@H]1[C@@H](OC(C)=O)[C@@H]2NC(=O)c3c(cc4c(c3O)OCO4)[C@@]23OC(=S)O[C@H]3[C@@H]1OC(C)=O | > 1 µg/mL
CC(=O)O[C@H]1[C@@H](OC(C)=O)[C@@H]2NC(=O)c3c(cc4c(c3O)OCO4)[C@@]23OC(=O)O[C@H]3[C@@H]1OC(C)=O | 1.5 µg/mL (≈ 3.04 µM)
CC(=O)O[C@@H]1[C@@H](OC(C)=O)[C@H](OC(C)=O)[C@H]2c3cc4c(c(O)c3C(=O)N[C@H]2[C@@H]1OC(C)=O)OCO4 | 0.2 µg/mL (≈ 0.405 µM)
CC(=O)Oc1c2c(cc3c1C(=O)N[C@H]1[C@H](OC(C)=O)[C@H](OC(C)=O)[C@@H](OC(C)=O)[C@H](O)[C@@]31O)OCO2 | 1.7 µg/mL (≈ 3.34 µM)
CC(=O)O[C@@H]1[C@H](OC(C)=O)[C@@H](OC(C)=O)C=C2c3cc4c(c(O)c3C(=O)N[C@H]21)OCO4 | 0.013 µg/mL (≈ 0.03 µM)

tested on: SF-268; assay: Growth inhibition of human SF268 cells after 48 hrs; assay type: functional; details: SF-268, 48 h; outline: as §1

Structure (SMILES) | GI50
O=C1N[C@H]2[C@H](O)[C@H](O)[C@@H](O)[C@H](O)[C@@H]2c2cc3c(c(O)c21)OCO3 [PANCRATISTATIN] | 0.014 µg/mL (≈ 0.043 µM)
CC(=O)O[C@H]1[C@@H](OC(C)=O)[C@@H]2NC(=O)c3c(cc4c(c3O)OCO4)[C@@]23OC(=S)O[C@H]3[C@@H]1OC(C)=O | > 1 µg/mL
CC(=O)O[C@H]1[C@@H](OC(C)=O)[C@@H]2NC(=O)c3c(cc4c(c3O)OCO4)[C@@]23OC(=O)O[C@H]3[C@@H]1OC(C)=O | 7.5 µg/mL (≈ 15.2 µM)
CC(=O)O[C@@H]1[C@@H](OC(C)=O)[C@H](OC(C)=O)[C@H]2c3cc4c(c(O)c3C(=O)N[C@H]2[C@@H]1OC(C)=O)OCO4 | 3 µg/mL (≈ 6.08 µM)
CC(=O)Oc1c2c(cc3c1C(=O)N[C@H]1[C@H](OC(C)=O)[C@H](OC(C)=O)[C@@H](OC(C)=O)[C@H](O)[C@@]31O)OCO2 | 9.9 µg/mL (≈ 19.4 µM)
CC(=O)O[C@@H]1[C@H](OC(C)=O)[C@@H](OC(C)=O)C=C2c3cc4c(c(O)c3C(=O)N[C@H]21)OCO4 | 0.16 µg/mL (≈ 0.369 µM)
